In PMC9790683 (Birth Defects Research, 2022):
Values joined by “and” are separate entries in the source; they are usually repeats but may differ in a detail not shown here. Equal values may be shown once. Read-outs that look alike come from different tables or passages of the source.

Assays:
[1] = IVIVE, rat EAD with one‐compartment PPK model; conditions: oral; for EAD using PPK model, using nominal dTP Conc.: Css = dTP; for EAD using PPK model, using free medium Conc.: Css = free medium dTP
Procedure, shortened: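 Rat one-compartment population PK model assuming 100% absorption. Total clearance was hepatic plus renal (passive glomerular filtration), with inputs of plasma unbound fraction and hepatocyte Clint (predicted or experimental). Monte Carlo simulation of 10,000 individuals gave the upper 95th percentile steady-state plasma concentration. EAD was the dose giving total Css equal to the nominal dTP or Armitage-model free medium concentration.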

[2] = IVIVE, rat EAD with httk.PBTK model; conditions: oral; for EAD using Httk.PBTK model, using nominal dTP Conc.: Cmax = dTP; for EAD using Httk.PBTK model, using free medium Conc.: Cmax = free medium dTP
Procedure, shortened: (§1)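 Reverse dosimetry used the generic PBTK model from httk R package v1.8.1: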

[3] = tested on: human iPS cells (HYR0103, ATCC ACS‐1007); assay: devTOX quickPredict; type: cell-based; conditions: threshold 0.85, 48 hours; for TP: cell viability; for dTP: o/c ratio
Procedure, shortened: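 Human iPS cells exposed across a concentration range. Ornithine and cystine abundance measured, and ornithine/cystine ratio calculated at each concentration. dTP is the concentration, interpolated from the ratio response curve, where the ratio drops below a predefined developmental-toxicity threshold set from pharmaceuticals of known human teratogenicity. TP is the concentration where viability falls below the same threshold. Nominal values converted to free-medium concentration by mass-balance model.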

rat dams and fetuses = conditions: cited from earlier work; for Developmental toxicity LEL: rat, oral repeat dosing, maternal and fetal LELs combined, ref Table 2 sources
[4] = IVIVE, human EAD with httk.PBTK model; conditions: oral
Procedure, shortened: as §1

[5] = IVIVE, human EAD with GastroPlus pregnancy PBPK model; conditions: for EAD, GP.pregancy model, Maternal plasma Cmax, free medium concentration / EAD, GP.pregancy model, Maternal plasma Cmax, nominal dTP: human pregnancy, 12 weeks gestation
[6] = cited from earlier work; for Range of all human OEDs reported: across all in vitro assays (OEDall); for Range of all human OEDs reported / Range of human OEDs estimated from most sensitive endpoints: ref OECD, 2020; for Range of human OEDs estimated from most sensitive endpoints: most sensitive endpoint in each in vitro model (OEDnarrow)
[7] = EAD by linear extrapolation of clinical dose‐Cmax data; conditions: human, linear extrapolation of clinical dose‐Cmax data from PharmaPendium
Procedure, shortened: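 Clinical dose–plasma Cmax data for the reference teratogen were taken from PharmaPendium. Dose giving Cmax equal to the in vitro dTP concentration was found by linear extrapolation. dTP is the interpolated concentration where the ornithine/cystine ratio curve in the human iPS cell devTOX qP assay falls below the predefined threshold.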

[8] = Sprague–Dawley, corn oil gavage, GD 6–15, ref Narotsky et al., 1994
[9] = Wistar, drinking water, GD 6–19, ref Pennanen et al. (1992)
[10] = from CALUX Min EC10 cell-total, ref OECD 2020
[11] = from UKN1 HDAC inhibition EC10, ref OECD 2020
[12] = from ZET pericardial and/or yolk oedema Total embryo EC10, ref OECD 2020
[13] = from mEST HDAC inhibition, day 10 EC10, ref OECD 2020

Row | Structure (SMILES) | EAD using PPK model, using nominal dTP Conc. [1] | EAD using PPK model, using free medium Conc. [1] | EAD using Httk.PBTK model, using nominal dTP Conc. [2] | EAD using Httk.PBTK model, using free medium Conc. [2] | TP [3] | dTP [3] | Developmental toxicity LEL (rat dams and fetuses) | EAD, Httk.PBTK model, free medium concentration [4] | EAD, Httk.PBTK model, nominal dTP [4] | EAD, GP.pregancy model, Maternal plasma Cmax, free medium concentration [5] | EAD, GP.pregancy model, Maternal plasma Cmax, nominal dTP [5] | Range of all human OEDs reported [6] | Human OED_max fu model [6, 10] | Human OED_max fu model [6, 11] | Human OED_max fu model [6, 12] | Human OED_max fu model [6, 13] | Range of human OEDs estimated from most sensitive endpoints [6] | further results
1 | C=CCCC(=O)O [PA, 4‐Pentenoic acid] | 947.1 mg/kg/day | 931.1 mg/kg/day | 147.7 mg/kg/day | 145.2 mg/kg/day | 719 µM | 913 µM | 50 to 75 mg/kg/day | – | – | – | – | – | – | – | – | – | – | LEL: Fetal toxicity (rat dams and fetuses; [8]): 50 mg/kg/day
2 | CCCCC(CC)C(=O)O (stereo not shown) [EHA, 2‐Ethylhexanoic acid] | 95.3 mg/kg/day | 45.5 mg/kg/day | 77.3 mg/kg/day | 36.9 mg/kg/day | 390 µM | 399 µM | 100 to 600 mg/kg/day | 22.4 mg/kg/day | 47.0 mg/kg/day | 6.7 mg/kg/day | 14.1 mg/kg/day | 0.74–901.3 | – | – | – | – | – | LEL: Fetal toxicity (rat dams and fetuses; [9]): 100 mg/kg/day; LEL: Maternal toxicity (rat dams and fetuses; [9]): 600 mg/kg/day; Human OED_max fu model ([6]; human): 4.8 mg/kg
3 | CCCC(CCC)C(=O)O [VPA, Valproic acid, reference compound] | 33.3 mg/kg/day | 14.3 mg/kg/day | 13.5 mg/kg/day | 5.8 mg/kg/day | 318 µM | 236 µM | 200 mg/kg/day and 200 to 400 mg/kg/day | 4.5 mg/kg/day | 10.4 mg/kg/day | 2.7 mg/kg/day | 6.4 mg/kg/day | 0.11–51.9 | 3.2 mg/kg | 3 mg/kg | 2.8 mg/kg | 2 mg/kg | 0.11–3.2 | range of EADs derived from the in vitro dTP concentration ([5]; human, across all models, nominal and free): 2.7 to 24.4 mg/kg/day; LEL: Fetal toxicity (rat dams and fetuses; Sprague–Dawley, GD 8–17, dose range 0–800, ref Binkerd et al., 1988): 200 mg/kg/day; LEL: Fetal toxicity (rat dams and fetuses; [8]): 200 mg/kg/day; LEL: Maternal toxicity (rat dams and fetuses; [8]): 400 mg/kg/day; EAD based on Clinical PK data [7]: 4.6 mg/kg/day
4 | CCCCCC(CCC)C(=O)O (stereo not shown) [PHA, 2‐Propylheptanoic acid] | 27.5 mg/kg/day | 6.3 mg/kg/day | 39.5 mg/kg/day | 9.1 mg/kg/day | 425 µM | 546 µM | – | – | – | – | – | – | – | – | – | – | – | –
5 | C=CCC(CCC)C(=O)O (stereo not shown) [4‐ene‐VPA, 2‐Propyl‐4‐pentenoic acid] | 119.6 mg/kg/day | 95.7 mg/kg/day | 77.1 mg/kg/day | 61.7 mg/kg/day | 636 µM | 611 µM | – | – | – | – | – | – | – | – | – | – | – | –
6 | CCCC(C)C(=O)O (stereo not shown) [MPA, 2‐Methylpentanoic acid] | 2,957.1 mg/kg/day | 2,407.2 mg/kg/day | 574.2 mg/kg/day | 467.4 mg/kg/day | – | 1,248 μM | 188 mg/kg/day | 440.6 mg/kg/day | 541.2 mg/kg/day | 135.8 mg/kg/day | 166.9 mg/kg/day | 35.2–1,353.3 | 37.3 mg/kg | 186.6 mg/kg | 84.5 mg/kg | 261.1 mg/kg | 37.3–261.1 | LEL: Maternal toxicity (rat dams and fetuses; [8]): 188 mg/kg/day
7 | CCCCC(C)C(=O)O (stereo not shown) [MHA, 2‐Methylhexanoic acid] | 924.3 mg/kg/day | 573.1 mg/kg/day | 331.4 mg/kg/day | 205.5 mg/kg/day | 1,631 μM | 976 µM | – | 176.0 mg/kg/day | 285.5 mg/kg/day | 36.5 mg/kg/day | 59.12 mg/kg/day | 2.3–928.4 | 2.3 mg/kg | 254.8 mg/kg | 55.1 mg/kg | 286.3 mg/kg | 2.3–286.3 | –
8 | CCC(CC)C(=O)O [EBA, 2‐Ethylbutyric acid] | 2,708.3 mg/kg/day | 2,260.4 mg/kg/day | 517.4 mg/kg/day | 431.8 mg/kg/day | – | 1,071 μM | 150 mg/kg/day | 404.5 mg/kg/day | 484.7 mg/kg/day | 127.8 mg/kg/day | 153.2 mg/kg/day | 34.4–826.6 | 35.8 mg/kg | 161.4 mg/kg | 53.3 mg/kg | 357.8 mg/kg | 35.8–357.8 | –
9 | CCCCCC(=O)O [HA, Hexanoic acid] | 2,921.8 mg/kg/day | 2,308.2 mg/kg/day | 652.7 mg/kg/day | 515.6 mg/kg/day | 1,022 μM | 838 µM | – | – | – | – | – | – | – | – | – | – | – | –
10 | CCCC(C)(C)C(=O)O [DMPA, 2,2‐Dimethylpentanoic acid] | 936.6 mg/kg/day | 505.8 mg/kg/day | 388.3 mg/kg/day | 209.7 mg/kg/day | 1,745 μM | 784 µM | – | – | – | – | – | – | – | – | – | – | – | –
